Results on six compounds are retold here after PMC11040122 (Heliyon, 2024).

In general, pIC50 refers to −log10 of the IC50, conventionally taken in molar units.

pIC50: −log10 of the molar value.

One experiment deals with Sf9 cells. The experiment can be described thus: In vitro toxicity / cell growth inhibition rate. It counts as cell-based, Spodoptera frugiperda. The note with it: MTT assay, 72 h of treatment. The method, boiled down:
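Sf9 cells (2 × 10^4 cells/mL) in Grace's medium with 10 % FBS, exposed in triplicate to test compound (0.5–100 μM, from DMSO stocks); DMSO negative control. Incubated at 30 °C, humidified, no CO2, for 3–5 days until control wells near confluent. MTT (5 mg/mL) added for 4 h at 30 °C, formazan dissolved in DMSO, A570 read. IR = (1 − At/Ac) × 100; mean ± SD.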
Regarding `COc1c(O)cc2oc3cc(O)c(CC=C(C)C)c(O)c3c(=O)c2c1CC=C(C)C` [Alpha-mangostin], the “%IR At 100 μM (percent inhibition of cell growth rate)” value is 52.18%.

The next experiment deals with SlSCP-2.
Assay: not given
The note with it: read-out: IC50 values reported for natural compounds; cited from earlier work.
Regarding `CCCCC/C=C\C/C=C\C/C=C\C/C=C\CCCC(=O)O` [arachidonate], the pIC50 is 4.74.

On to `CC(C)CCC[C@@H](C)[C@H]1CC[C@H]2[C@@H]3CC=C4C[C@@H](O)CC[C@]4(C)[C@H]3CC[C@]12C` [cholesterol], for which the pIC50 was 4.30.

Take `CCCCCCCC/C=C\CCCCCCCC(=O)O` [oleic acid]: the negative logarithm of the IC50 (pIC50) was 4.61.

As to `CCCCCCCCCCCCCCCC(=O)O` [palmitic acid], the pIC50 is 4.23.

`CCCCCCCCCCCCCCCCCC(=O)O` [stearic acid]: the negative logarithm of the IC50 (pIC50) was 4.40.
